Measured values taken from ChEMBL document CHEMBL1123543, “3,7-Diazabicyclane: a new narcotic analgesic” (J Med Chem, 1986).
The source made the active and inactive calls.

How the values were obtained:
Opioid receptor = Opioid receptor (Rattus norvegicus, UniProt P33533+P34975+P33535); assay: Concentration required to inhibit opiate receptor using radioligand [3H]- Etorphine; format: protein assay
Rattus norvegicus [1] = assay: Effective dose for analgetic activity on intracerebroventricular administration in rats using tail flick test; Inactive at 780 nM; format: functional, organism-based
In short: (§1)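 Rats had cannulae stereotaxically implanted in the lateral ventricle (AP 0.0, L 2.0 from bregma, 3.5 mm below dura) and recovered for 2 weeks. Methanesulfonate salts in artificial rat CSF were injected icv at 10 μL over 30 s, with doses given as total amount. CSF alone served as control. After 0.5 h of acclimation in restraint, the tail was immersed 5 cm in 55 °C water at 5, 10, 15 and 20 min. Withdrawal latency was timed with a 30 s cutoff, averaging three observations. ED50 and 95% confidence limits were derived by Litchfield–Wilcoxon.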

Mus musculus [2] = assay: Effective dose for analgetic activity on subcutaneous administration in mice using Writhing test; Inactive at 460 uM/kg; format: functional, organism-based
In short: (§2)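 Mouse acetic acid writhing assay. Compounds were given as methanesulfonic acid salts, dissolved in deionized water and injected subcutaneously. ED50 values and 95% confidence limits were calculated by the Litchfield–Wilcoxon method.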

Rattus norvegicus [3] = assay: Effective dose for analgetic activity on intracerebroventricular administration in rats using tail flick test; format: functional; in short: as §1
Mus musculus [4] = assay: Effective dose for analgetic activity on subcutaneous administration in mice using Writhing test; format: functional; settings: sc; in short: as §2
Mus musculus [5] = assay: Effective dose for analgetic activity on subcutaneous administration in mice using Writhing test; Inactive; format: functional, organism-based; in short: as §2
Rattus norvegicus [6] = assay: Effective dose for analgetic activity on intracerebroventricular administration in rats using tail flick test; Inactive; format: functional, organism-based; in short: as §1

Row | Compound | IC50 (Opioid receptor) | ED50 (Rattus norvegicus [1]) | ED50 (Mus musculus [2]) | ED50 (Rattus norvegicus [3]) | ED50 (Mus musculus [4]) | ED50 (Mus musculus [5]) | ED50 (Rattus norvegicus [6])
1 | CCC(=O)OC(c1ccccc1)C1C2CN(C)CC1CN(C)C2 (stereo not drawn) | 7.6 µM | inactive | inactive | – | – | – | –
2 | CN1CC[C@]23c4c5ccc(O)c4O[C@H]2[C@@H](O)C=C[C@H]3[C@H]1C5 [MORPHINE] | – | – | – | 0.023 µM | 3 µmol/kg | – | –
3 | CCC(=O)OC(c1cccc(O)c1)C1C2CN(C)CC1CN(C)C2 (stereo not drawn) | 0.53 µM | – | – | 0.025 µM | 0.85 µmol/kg | – | –
4 | COC(c1cccc(O)c1)C1C2CN(C)CC1CN(C)C2 (stereo not drawn) | 2.3 µM | – | – | – | 0.56 µmol/kg | – | –
5 | COC(c1ccccc1)C1C2CN(C)CC1CN(C)C2 (stereo not drawn) | 7.2 µM | – | – | – | – | inactive | inactive
